Results pooled from the literature.
Each line is one published result; the experiments were not run side by side.
Read-out: cell growth or viability

Cc1noc(-c2nn(Cc3ccc(Cl)cc3Cl)c3ccccc23)n1 — IC50 (human Fibroblast; 48 h): 148 µM
OCc1ccc(N2CCc3cccc(F)c3C2)cc1Cl — IC50 (RBE; ATP luminescence): < 0.2 µM
C/C(=N\CCNCCNCC/N=C(\C)c1c(O)c2ccccc2oc1=O)c1c(O)c2ccccc2oc1=O — IC50 (BEAS-2B; MTT; 48 h): 4.11 µM
CCOC(=O)c1c(C)nc2ccc(-c3ccc(OCc4ccccc4)c(F)c3)cc2c1O — IC50 (MDA-MB-468; MTT; 48 h): 2 µM
OC1CCN(c2ccc(/C=N/NC(=S)Nc3ccc(Cl)cc3)cc2)CC1 — IC50 (BEAS-2B; MTT; 24 h): 13.7 µM
Cc1cnc(Cn2nc(-c3ccc(CO)o3)c3ccccc32)s1 — IC50 (RBE; ATP luminescence): 1.05 µM
Cc1ccc(CNC(=S)N/N=C/c2ccc(N3CCC(O)CC3)cc2)cc1 — IC50 (BEAS-2B; MTT; 24 h): 15.9 µM
C/C(=N\c1nc(N)nc(/N=C(\C)c2c(O)c3ccccc3oc2=O)n1)c1c(O)c2ccccc2oc1=O — IC50 (BEAS-2B; MTT; 48 h): 64.3 µM
COc1cccc2c1C(=O)c1c(O)c3c(c(O)c1C2=O)C[C@@](O)(C(=O)CO)C[C@@H]3O[C@H]1C[C@H](N)[C@H](O)[C@H](C)O1 — IC50 (RBE; 96 h): 0.0214 µM
CC(O)c1ccc(-c2nn(Cc3ccccc3)c3ccccc23)o1 (stereo not shown) — IC50 (RBE; ATP luminescence): 6.92 µM
COc1ccc2c(-c3nc(-c4ccccc4)no3)nn(Cc3ccncc3)c2c1 — IC50 (human Fibroblast; 48 h): 123 µM
CCc1nc(C(N)=O)c(Nc2ccc(N3CCC(N4CCN(C)CC4)CC3)c(OC)c2)nc1NC1CCOCC1 — IC50 (MV4-11; resazurin): 0.025 µM
c1ccc(-c2noc(-c3nn(Cc4ccncc4)c4ccccc34)n2)cc1 — IC50 (human Fibroblast; 48 h): 51.4 µM
OC1CCN(c2ccc(/C=N/NC(=S)Nc3ccccc3)cc2)CC1 — IC50 (BEAS-2B; MTT; 24 h): 18.9 µM
COc1ccc2c(-c3ncc(-c4ccccc4)o3)nn(Cc3ccccc3)c2c1 — IC50 (human Fibroblast; 48 h): 89.9 µM
COc1ccc(NC(=S)N/N=C/c2ccc(N3CCC(O)CC3)cc2)cc1 — IC50 (BEAS-2B; MTT; 24 h): 17.5 µM
CN1CCC(NC2CCc3[nH]c4c(C(N)=O)ccc(-c5ccccc5Cl)c4c3C2)CC1 (stereo not shown) — IC50 (RBE; 96 h): 0.00146 µM
NCc1ccc(-c2nn(Cc3ccccc3)c3ccccc23)o1 — IC50 (RBE; ATP luminescence): 2.4 µM
CC(=O)N1CCC(Nc2cc(C(=O)NC[C@H](O)CN3CCc4ccccc4C3)ncn2)CC1 — IC50 (MDA-MB-435S; CCK-8; 72 h): > 100 µM
CC1c2ccccc2CCN1c1ccc(CO)c(Cl)c1 (stereo not shown) — IC50 (RBE; ATP luminescence): < 0.2 µM
Cc1nc2ccc(-c3ccc(F)c(F)c3)cc2c(O)c1C(=O)O — IC50 (MDA-MB-468; MTT; 48 h): ≥ 100 µM
OCn1cncn1 — IC50 (BEAS-2B; MTT; 24 h): > 800 µM
C/C(=N\C1CCCCC1/N=C(\C)c1c(O)c2ccccc2oc1=O)c1c(O)c2ccccc2oc1=O (stereo not shown) — IC50 (BEAS-2B; MTT; 48 h): 5.46 µM
COc1cc(C2C3=C(COC3=O)N(CCO)c3cc4c(cc32)CCC4)cc(OC)c1OC (stereo not shown) — IC50 (MDA-MB-468; ATP luminescence; 48 h): 0.1 µM
Cc1nc2ccc(-c3ccc(F)cc3F)cc2c(O)c1C(=O)O — IC50 (MDA-MB-468; MTT; 48 h): ≥ 100 µM
Fc1ccc2c(-c3ncc(-c4ccccc4)o3)nn(Cc3ccccc3)c2c1 — IC50 (human Fibroblast; 48 h): 198 µM
OC1CCN(c2ccc(/C=N/NC(=S)Nc3ccc(F)cc3)cc2)CC1 — IC50 (BEAS-2B; MTT; 24 h): 29.1 µM
CCOC(=O)c1c(C)nc2ccc(-c3ccc(F)cc3)cc2c1O — IC50 (MDA-MB-468; MTT; 48 h): 5 µM
OCc1ccc(-c2nn(Cc3ccccc3)c3ncccc23)o1 — IC50 (RBE; ATP luminescence): 15.5 µM
CCOC(=O)c1c(C)nc2ccc(-c3ccc(F)c(F)c3)cc2c1O — IC50 (MDA-MB-468; MTT; 48 h): 4 µM
Fc1ccc2c(-c3nnc(Cc4ccccc4)s3)nn(Cc3ccc(Cl)cc3Cl)c2c1 — IC50 (human Fibroblast; 48 h): 191 µM
OCc1ccc(-c2nn(Cc3ccccn3)c3ccccc23)o1 — IC50 (RBE; ATP luminescence): 0.302 µM
Fc1ccc2c(-c3nnc(Cc4ccccc4)[nH]3)nn(Cc3ccc(Cl)cc3Cl)c2c1 — IC50 (human Fibroblast; 48 h): 584 µM
CC(=O)ON=C1C=CC(=C(C#N)c2ccccc2)C=C1 — IC50 (human Fibroblast; MTT; 24 h): 25.9 µg/mL
c1ccc2c(c1)ncn2Cn1cncn1 — IC50 (BEAS-2B; MTT; 24 h): 264 µM
OCc1ccc(-c2nn(Cc3cccnc3)c3cccnc23)o1 — IC50 (RBE; ATP luminescence): 5.01 µM
Fc1ccc2c(-c3nnc(Cc4ccccc4)s3)nn(Cc3ccccc3)c2c1 — IC50 (human Fibroblast; 48 h): 605 µM
